A short description of data set [1]: Ratio of drug level in brain to plasma in CD1 mouse at 12.92 mg/kg, ip administered as single dose measured after 60 mins by LC/ESI-MS/MS analysis. The data set is classed as ADME, organism-based. Particulars: brain and plasma, read-out: BPR.
The test system of data set [2] is Rattus norvegicus. The data set is described as follows: Toxicity in pilocarpine-induced status epilepticus Sprague-Dawley rat model assessed as average weight change at 100 mg/kg, ip measured 24 hrs post first stage 3 seizure. The data set is classed as organism-based. Particulars: in vivo.
A short description of data set [3]: Ratio of drug level in brain to plasma in CD1 mouse at 12.92 mg/kg, ip administered as single dose measured after 15 mins by LC/ESI-MS/MS analysis. It is filed as ADME, organism-based. Particulars: brain and plasma, read-out: BPR.
The test system of data set [4] is Mus musculus. Put plainly: AUMC (0 to infinity) in CD1 mouse plasma at 1 mg/kg, iv measured up to 240 mins by LC/ESI-MS/MS analysis. The data set is classed as ADME, organism-based. The note with it: in vivo, 4 h. The method in brief: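 Male CD1 mice fasted overnight, single iv dose 1 mg/kg; sampled at 0, 5, 15, 30, 60, 120 and 240 min (one sample per mouse, four mice per time), under ketamine/xylazine. Heparinized plasma quantified by validated LC/ESI-MS/MS; non-compartmental moment method; AUMC extrapolated to infinity using terminal rate constant from log-linear regression.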

The nature of data set [5]: Half life in CD1 mouse plasma at 1 mg/kg, iv measured up to 240 mins by LC/ESI-MS/MS analysis. The data set is classed as ADME, organism-based. Summed up: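 Male CD1 mice, fasted overnight, were dosed iv at 1 mg/kg. Under ketamine/xylazine, blood was collected at 0, 5, 15, 30, 60, 120 and 240 min, one sample per animal, four mice per time point. Plasma concentrations were measured by LC/ESI-MS/MS. Terminal t1/2 was taken as 0.693/kz, with kz from log-linear regression, using non-compartmental analysis.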

Data set [6] in a line: Ratio of drug level in brain to plasma in CD1 mouse at 1 mg/kg, iv administered as single dose measured after 5 mins by LC/ESI-MS/MS analysis. It is filed as ADME, organism-based. The note with it: brain and plasma, read-out: BPR.
Data set [7] relates to Mus musculus. Put plainly: AUC (0 to infinity) in CD1 mouse plasma at 12.92 mg/kg, ip measured up to 240 mins by LC/ESI-MS/MS analysis. It is filed as ADME, organism-based. Set-up: dose 12.92 mg/kg, route intraperitoneal, time infinity. Particulars: in vivo, 4 h.
Data set [8] is described as follows: in vitro. The note with it: mouse, liver microsomes.
The nature of data set [9]: Absolute bioavailability in CD1 mouse plasma at 12.92 mg/kg, ip measured up to 240 mins by LC/ESI-MS/MS analysis. It is filed as ADME, organism-based.
Data set [10] concerns Mus musculus. Put plainly: Tmax in CD1 mouse plasma at 12.92 mg/kg, ip measured up to 240 mins by LC/ESI-MS/MS analysis. The data set is classed as ADME, organism-based. The note with it: in vivo, 4 h.
Data set [11] relates to Mus musculus. Put plainly: AUC (0 to infinity) in CD1 mouse plasma at 12.92 mg/kg, ig measured up to 240 mins by LC/ESI-MS/MS analysis. It is filed as ADME, organism-based. Set-up: dose 12.92 mg/kg, time infinity, route […]. Particulars: in vivo, po, 4 h.
Data set [12] can be described thus: MRT in CD1 mouse brain at 12.92 mg/kg, ip measured up to 240 mins by LC/ESI-MS/MS analysis. It is filed as ADME, organism-based.
The nature of data set [13]: Ratio of drug level in brain to plasma in CD1 mouse at 1 mg/kg, iv administered as single dose measured after 120 mins by LC/ESI-MS/MS analysis. The data set is classed as ADME, organism-based. The note with it: brain and plasma, read-out: BPR.
Data set [14] deals with Mus musculus. Put plainly: Neurotoxicity in mouse at 100 mg/kg, ip after 0.5 hrs by rotarod test. It is filed as toxicity, organism-based. Particulars: in vivo. The method in brief:
(§1)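 Mice were dosed ip with compound suspended in 0.5% methylcellulose. Rotarod: a 1 in. knurled rod turning at 6 rpm. Neurotoxicity was scored as failure to stay on the rod for at least 1 min in each of three trials. Results are given as the number of animals affected out of the number tested.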

The nature of data set [15]: Cmax in CD1 mouse brain at 1 mg/kg, iv measured up to 240 mins by LC/ESI-MS/MS analysis. The data set is classed as ADME, organism-based. More on the design: dose 1 mg/kg, route intravenous.
Data set [16] relates to Mus musculus. The data set is described as follows: Neurotoxicity in mouse at 30 mg/kg, ip after 4 hrs by rotarod test. It is filed as toxicity, organism-based. The note with it: in vivo. Summed up:
as §1
Background: In the rotarod test animals must keep their balance on a rotating rod.

Data set [17] is described as follows: MRT in CD1 mouse plasma at 12.92 mg/kg, ig measured up to 240 mins by LC/ESI-MS/MS analysis. The data set is classed as ADME, organism-based. The note with it: po.
Data set [18] relates to Mus musculus. The data set is described as follows: Neurotoxicity in mouse at 300 mg/kg, ip after 0.5 hrs by rotarod test. The data set is classed as toxicity, organism-based. The note with it: in vivo. The method in brief: as §1
Data set [19] concerns Mus musculus. The data set is described as follows: Anticonvulsant activity in mouse assessed as protection against 6 Hz psychomotor seizure at 20 mg/kg, ip after 0.5 hrs. It is filed as functional, organism-based. Summed up:
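Suspension in 0.5% methylcellulose given ip to mice; corneal stimulation with 0.2 ms monopolar rectangular pulses at 6 Hz for 3 s from a constant current device, mice restrained then released to observation cage. Protected if normal exploratory behaviour resumed within 10 s of stimulation. Scored as protected/tested, 4 mice per group.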

For data set [20], the system named is Rattus norvegicus. The data set is described as follows: Anticonvulsant activity in rat assessed as protection against maximal electric shock-induced seizures at 30 mg/kg, ip measured after 0.5 hrs. It is filed as functional, organism-based. The method in brief: (§2)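 Rats dosed ip or orally as 0.5% methylcellulose suspension; maximal electroshock at listed time. Protection = abolition of hindlimb tonic extension; 4 rats per group, scored protected/tested.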

For data set [21], the target named is Small conductance calcium-activated potassium channel (Rattus norvegicus) (UniProt P70604+P70606+P70605). Put plainly: Displacement of [125I]apamin from rat cerebral cortex small conductance calcium-activated potassium channel at 10^-5 M. It is filed as tissue-based. Summed up: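 Radioligand binding screen run at a single test concentration of 10^-5 M. Each target used its stated receptor source (human recombinant CHO or HEK-293 cells, endogenous cell lines, or rat tissue membranes) with the listed radioligand.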
Background: Displacement assays read how much labelled ligand stays bound in the presence of the test substance.

Data set [22] has as its system Rattus norvegicus. The data set is described as follows: Anticonvulsant activity in rat assessed as protection against maximal electric shock-induced seizures at 30 mg/kg, po measured after 4 hrs. It is filed as functional, organism-based. The method in brief: as §2

Molecules are shown by their SMILES. The source made the active and inactive calls. No cut-off for these calls is given here.

As for `Cc1cccc(C)c1OCCOCCN[C@H](C)CO.Cl`, the Kp at 1 h in data set [1] came out at 1.91. For the same molecule, the Activity in data set [2] is given as 17.5 g; in [14] it was “Toxic”; in data set [16] it was “Non-toxic”; in data set [18] it was “Toxic”. The Kp at […] in data set [3] was found to be 2.55. The AUMC in [4] was found to be 956 ng·h²/mL. In data set [5], the half-life turned out to be 51.5 min. Also, in [6], the Kp at 5 min is 5.27. Besides, the AUC in data set [7] turned out to be 903 ng·h/mL; in data set [11], 396 ng·h/mL. The molecule also came in with a half-life at 20 µM in [8] of 37 min. The molecule also returned a bioavailability in data set [9] of 6.78%. In data set [10], the Tmax was determined as 5 min. Besides, the values for the MRT in data set [12] and in data set [17] were 83.1 min and 40.3 min, respectively. The Kp at 2 h in data set [13] worked out at 6.66. Besides, in data set [15], the Cmax came to 11500 ng/mL.

For the molecule `Cc1cccc(C)c1OCCOCCN[C@@H](C)CO`, the outcome in data set [19] and in [22] was inactive. For the same molecule, the outcome in data set [20] was Active. In data set [21], the inhibition was -0.9%.

The half-life is how long it takes for the measured level to halve. In general, AUC refers to concentration integrated over time. Lower therefore signals less exposure. What is called bioavailability is the share of a dose that reaches the circulation, judged against a reference dose that is usually intravenous. A word on the Tmax: it is the time at which the peak concentration occurs. As usually defined, the MRT is a mean duration of stay, worked out from the concentration-time curve. The term Cmax denotes the maximum level reached in the sampled fluid or tissue. For orientation: inhibition means the change of the read-out against control, counted positive when it falls.
